Screening results deposited in PubChem BioAssay by several laboratories.
UPR XBP1 act – activators of adaptive XBP1 UPR arm, primary screen, cell-based, CHO-XBP1 luciferase reporter, luminescence, uHTS | activation, % at 20 µM | IRE1-XBP1 UPR activation; percent of tunicamycin response, DMSO as zero | 330,000 compounds, 0.33% hits | AID 463104, 2010;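 active means versus positive control, 20 µM dose yields 30% or more activation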;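 further: 100% = tunicamycin at 10 µg/mL and 0% = DMSO only wells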
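Test system: CHO-XBP1 luciferase reporter cells | Buffer or medium: Serum-containing F12 medium, 10% FBS | Schedule: 6 h compound exposure at 37 °C, 5% CO2 | Detection: Steady-Glo luciferase glow luminescence, 10 min after reagent addition | Read-out basis: Activation, % of tunicamycin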
aDG glyco up – activators of alpha-DG glycosylation, primary screen, uHTS, Pro5-aDG cells, AlphaScreen; alpha-DG glycosylation AlphaScreen (IIH6); 0% Pro5, 100% B10-LARGE cell signal; activation, % at 10 µM; 360,000 compounds, 0.22% hits; AID 624168, 2012;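 active means activation of at least 8% versus controls, or a plate z-score of at least 8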;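 further: Pro5 are CHO cells carrying HIG-tagged alpha-DG that lacks glycosylation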
MPTP block – mitochondrial permeability transition pore inhibitors, primary screen, biochemical, isolated mouse mitochondria, absorbance; AID 602449, 2012; Ca2+ swelling absorbance, 30 min; inhibition, % at 10 µM; 360,000 compounds, 1.4% hits;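 active means inhibition of 50% or more, scaled per plate between neutral and stimulator controls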;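 further: 0% = DMSO wells given calcium and 100% = 1 mM EGTA wells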
CHOP inhibitor – inhibitors of CHOP promoter induction, primary screen, cell-based, unfolded protein response, luciferase reporter; CHO-K1 CHOP-promoter luciferase, tunicamycin-induced, 15-18 h; inhibition, % at 10 µM; 220,000 compounds, 3.8% hits;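 active means compounds that reduced the stress-induced luciferase reporter signal by more than about 70% of percent inhibition, limit read from the data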;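 further: 0% = tunicamycin plus vehicle and 100% = wells without tunicamycin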
GRIN3A LBD mod – binders of NR3A ligand-binding domain, primary screen, biophysical, differential scanning fluorimetry, uHTS; Glutamate receptor ionotropic, NMDA 3A (GRIN3A) ligand-binding domain; NR3A LBD differential scanning fluorimetry, Tm shift; 0% = protein alone, 100% = glycine-bound protein; Tm shift relative to glycine control, % at 25 µM; 340,000 compounds, 2.5% hits;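 active means melting temperature shift of at least 10% of the positive control shift, at one fixed dose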
CHOP UPR activ – activators of apoptotic CHOP UPR arm, primary screen, cell-based, CHO-CHOP luciferase reporter, luminescence, uHTS; UPR activation; percent of tunicamycin response over DMSO baseline; activation, % at 10 µM; 330,000 compounds, 0.34% hits; AID 449763, 2010;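 active means at 10 µM dose, activation of 40% or more, normalized to positive control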;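 further: 100% = tunicamycin at 10 µg/mL and 0% = DMSO alone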
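Evaluation: % reporter activation, DMSO baseline versus tunicamycin full activation; System: CHO-CHOP luciferase reporter cell line; Input: 500 cells/well; Incubation: 6 h compound treatment, 37 °C; Measured by: Steady-Glo luciferase luminescence; Dosing: one dose, 10 µM in 0.5% DMSO; Buffer or medium: F12 medium, 10% FBS; Benchmarks: positive tunicamycin 10 µg/mL, negative DMSO alone.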
Active calls of the source: *. Hits are enriched below; roughly 5.6% of the tested compounds scored in any of these assays.

`COc1cccc(C(=O)COC(=O)C(C)N2C(=O)c3ccccc3C2=O)c1` (centres undefined) gave UPR XBP1 act -1, aDG glyco up 0, MPTP block 1, CHOP inhibitor 5, GRIN3A LBD mod 14* and CHOP UPR activ -2.
For O=C(Cn1c2ccccc2c(=O)c2ccccc21)Nc1cccc(F)c1 the results were UPR XBP1 act 2, aDG glyco up 0, MPTP block 9, CHOP inhibitor 77*, GRIN3A LBD mod -4 and CHOP UPR activ 0.
`CCOC(=O)C1=C(c2ccccc2)OC(N)=C(C#N)C1c1ccc(Cl)s1` (centres undefined) gave UPR XBP1 act 2, aDG glyco up 0, MPTP block 8, CHOP inhibitor 78*, GRIN3A LBD mod -26 and CHOP UPR activ 3.
For CC(OC(=O)CNC(=O)C12CC3CC(CC(C3)C1)C2)C(=O)Nc1ncc(Cl)cc1Cl (centres undefined) the results were UPR XBP1 act 2, aDG glyco up 0, MPTP block 1, CHOP inhibitor 6, GRIN3A LBD mod -2 and CHOP UPR activ -1.
COc1ccc(CN(C)CC(=O)N2CCc3ccccc3C2)cc1 was read as UPR XBP1 act 1, aDG glyco up 0, MPTP block 1, GRIN3A LBD mod 0 and CHOP UPR activ 1.
`CC(=O)c1cc(C#N)c(N2CCOCC2)nc1C` gave UPR XBP1 act 3, aDG glyco up 0, MPTP block 1, CHOP inhibitor 14, GRIN3A LBD mod 0 and CHOP UPR activ -1.
Screening C(=N\Nc1nc2ccccc2s1)/c1ccccn1 returned UPR XBP1 act -9, CHOP inhibitor 101*, GRIN3A LBD mod -2 and CHOP UPR activ -10.
Screening CCCC1Cc2c(sc(NC(=S)NC(=O)c3ccccc3)c2C#N)CO1 (centres undefined) returned UPR XBP1 act 6, CHOP inhibitor 86* and CHOP UPR activ 2.
CCOc1ccc(NC(=O)[C@@H](NC(=O)c2ccccc2Br)C(C)C)cc1 was read as UPR XBP1 act -2, aDG glyco up 0, MPTP block -1, CHOP inhibitor 11, GRIN3A LBD mod -1 and CHOP UPR activ -1.
`Cc1ccc2oc(/N=C(\N)NC(=O)C3CC3)nc2c1` gave UPR XBP1 act -6, aDG glyco up 0, MPTP block 17, CHOP inhibitor -7, GRIN3A LBD mod -1 and CHOP UPR activ 0.
Screening NCC(O)C1CCCCCCC1 (centres undefined) returned CHOP inhibitor 3.
Screening O=C(COc1ccc([N+](=O)[O-])cc1)Nc1ccc(NC(=O)c2ccccc2)cc1 returned UPR XBP1 act -3, aDG glyco up 0, MPTP block -1, GRIN3A LBD mod 13* and CHOP UPR activ -1.
O=c1oc2cc(O)ccc2cc1S(=O)(=O)c1ccccc1 was read as UPR XBP1 act -3, aDG glyco up 0, MPTP block 0, GRIN3A LBD mod -1 and CHOP UPR activ 2.
CCOC(=O)c1c(C)n(C)c2cc(-c3ccc(F)cc3)c(O)cc12 was read as UPR XBP1 act -1, aDG glyco up 0, MPTP block 2, CHOP inhibitor 79*, GRIN3A LBD mod 2 and CHOP UPR activ 1.
Screening CCc1ccc(N2CC(C(=O)N/N=C/c3cccc([N+](=O)[O-])c3)CC2=O)cc1 (centres undefined) returned UPR XBP1 act 3, aDG glyco up 0, MPTP block 2, CHOP inhibitor 83*, GRIN3A LBD mod -6 and CHOP UPR activ 1.
Screening CN(C)c1nc(N)nc(CSc2nc3c(c(=O)n(C)c(=O)n3C)n2Cc2ccccc2F)n1 returned UPR XBP1 act -2, aDG glyco up 0, MPTP block -1, CHOP inhibitor 72*, GRIN3A LBD mod -1 and CHOP UPR activ -1.
For O=C(N/N=C/c1cccs1)c1cccc(NC(=O)c2ccccc2Cl)c1 the results were UPR XBP1 act 0, aDG glyco up 0, MPTP block 4, CHOP inhibitor 1, GRIN3A LBD mod -2 and CHOP UPR activ 2.
`O=[N+]([O-])c1cc(CN2CCN(c3cccc(C(F)(F)F)c3)CC2)c2cccnc2c1O` gave UPR XBP1 act 1, CHOP inhibitor 87*, GRIN3A LBD mod 9 and CHOP UPR activ 1.
For C=CCC1NS(=O)(=O)OC(CCc2ccccc2)C1O (centres undefined) the results were UPR XBP1 act -1, aDG glyco up 0, MPTP block 1, GRIN3A LBD mod 1 and CHOP UPR activ -1.
`CNC(=S)Nc1cc2oc3ccccc3c2cc1OC` gave UPR XBP1 act -1, aDG glyco up 0, MPTP block 0, GRIN3A LBD mod 18* and CHOP UPR activ 1.
Screening Cc1ccc(SCc2nc3ccccc3n2CC(=O)Nc2ccccc2)cc1 returned UPR XBP1 act -1, aDG glyco up 0, MPTP block 10, CHOP inhibitor 34, GRIN3A LBD mod 0 and CHOP UPR activ 0.
Screening O=C(Nc1cccnc1)c1ccc(CSc2ccccc2)cc1 returned UPR XBP1 act 4, aDG glyco up 0, MPTP block 0, CHOP inhibitor -3, GRIN3A LBD mod -11 and CHOP UPR activ 1.
Screening Cc1cc(OCCCC(=O)N2CCCCC2)cc(C)c1Cl returned UPR XBP1 act -1, aDG glyco up 0, MPTP block -1, CHOP inhibitor 83*, GRIN3A LBD mod -1 and CHOP UPR activ 2.
`Cc1ccc(NC(=O)c2ccc(-c3nn(C)c(=O)c4ccccc34)cc2)c(C)c1` gave UPR XBP1 act 0, aDG glyco up 1, MPTP block 4, CHOP inhibitor 19, GRIN3A LBD mod 1 and CHOP UPR activ -1.
For O=C(/C=C/Nc1ccc(Br)cn1)c1cccc(OC(F)F)c1 the results were UPR XBP1 act 4, aDG glyco up 0, MPTP block 1, GRIN3A LBD mod 14* and CHOP UPR activ 10.
For CC1=C(c2ccccc2)[N+](=O)C2(CCCC2)N1[O-] the results were UPR XBP1 act -3, aDG glyco up 0, MPTP block 0, CHOP inhibitor -16, GRIN3A LBD mod 0 and CHOP UPR activ 2.
